Data set [1] concerns the target T1, human norepinephrine transporter (hNET) (Homo sapiens, UniProt P23975). The experiment in a line: Saturation transport kinetics assays with intact C6-hNET cells. Type of data set: cell-based. The following applies: for Km / Vmax: intact C6-hNET cells, 5 min, 37 °C, mean ± SD, n = 4 or 5.
Data set [2] addresses T1, human norepinephrine transporter (hNET). Nature of the data set: Competitive inhibition of [^3H]mazindol binding to C6-hNET cell membranes. An outline of the steps: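 Rat C6 glioma cells stably expressing human NET were Dounce-homogenized, and membranes were pelleted at 100,000 × g and resuspended in 50 mM Tris, 120 mM NaCl, 5 mM KCl, pH 7.4. Each assay used 70–100 μg protein. Radioligand was [3H]mazindol, with desipramine defining nonspecific binding. Ten inhibitor concentrations were run in quadruplicate and normalized to % specific binding. A one-site competition fit gave IC50, converted to Ki by Cheng-Prusoff using the mean saturation KD.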

For data set [3], the system named is norepinephrine transporter (NET). The following applies: isolated rat heart, cited from earlier work.
The target of data set [4] is T1, human norepinephrine transporter (hNET). Nature of the data set: Saturation binding assays with [^3H]mazindol and C6-hNET membranes. The note with it: C6-hNET cell membranes, n = 4. An outline of the steps:
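The membranes were C6-hNET cell membranes, 100,000 × g pellets in 50 mM Tris/120 mM NaCl/5 mM KCl, pH 7.4, from different batches. Protein was measured by Lowry with BSA standards. Eight [3H]mazindol concentrations (0.25–25 nM) were tested, with specific binding in triplicate at each. A one-site binding nonlinear fit gave KD (nM) and Bmax (fmol/mg protein).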

The conditions of data set [5]: earlier studies, reference not given; cited from earlier work.
The test system of data set [6] is norepinephrine transporter (NET). The experiment in a line: NET transport kinetics / neuronal uptake in isolated perfused rat hearts. The note with it: isolated rat heart, ratio of Vmax and Km estimates.
The mark [7] stands for this setting: [^3H]mazindol, homogenized C6-hNET cell membranes, Cheng-Prusoff, mean ± SD, n = 4 or 5.

Read-outs that look alike come from different tables or passages of the source.

Results on 18 compounds are retold here after paper PMC3596460 (Nuclear medicine and biology, 2013).

The Km is the concentration of substrate that gives half-maximal velocity. As a reminder, the Ki is the equilibrium dissociation constant of an inhibitor or competing ligand from its target. Lower therefore signals higher affinity. As a reminder, the Kd is the constant that tells how readily two partners part at equilibrium. Read a high Kd as lower affinity. Usually log P stands for a log measure of how a compound divides between an organic and an aqueous phase.

T1 sequence (P23975 whole entry): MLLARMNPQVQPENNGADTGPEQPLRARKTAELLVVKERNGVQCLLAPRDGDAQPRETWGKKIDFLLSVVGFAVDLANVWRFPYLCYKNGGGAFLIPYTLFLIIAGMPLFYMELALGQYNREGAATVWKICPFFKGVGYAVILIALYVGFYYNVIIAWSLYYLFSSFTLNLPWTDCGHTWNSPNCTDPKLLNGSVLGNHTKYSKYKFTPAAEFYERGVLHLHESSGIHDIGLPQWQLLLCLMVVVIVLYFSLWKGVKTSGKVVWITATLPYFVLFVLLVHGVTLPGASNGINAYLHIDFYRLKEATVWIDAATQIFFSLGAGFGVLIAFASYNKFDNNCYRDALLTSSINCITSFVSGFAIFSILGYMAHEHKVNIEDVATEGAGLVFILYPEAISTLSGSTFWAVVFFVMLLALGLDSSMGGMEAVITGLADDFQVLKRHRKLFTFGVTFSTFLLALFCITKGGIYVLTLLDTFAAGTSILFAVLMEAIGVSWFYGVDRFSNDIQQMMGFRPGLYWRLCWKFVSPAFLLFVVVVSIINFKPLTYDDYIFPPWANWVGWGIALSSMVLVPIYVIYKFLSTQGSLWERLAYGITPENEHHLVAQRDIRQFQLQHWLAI

Turning to `N=C(N)NCC(O)c1cccc(O)c1` (single isomer, unassigned; (-)) [GMO, (−)-N-[^11C]guanyl-meta-octopamine], the Michaelis constant (Km) in data set [1] is 4.43 ± 0.31 µM. In addition, affinity in data set [2] (setting [7]) was put at a Ki of 20.3 ± 2.5 µM.

For `NC[C@H](O)c1ccc(O)c(O)c1` [NE, [^3H]-(−)-norepinephrine], in data set [3] (ref Iversen [14]), the Km is 0.27 µM and the Vmax is 1.18 ± 0.12 nmol/min/g wet.

With `N=C(N)NCCc1ccc(F)c(O)c1` [4F-MHPG, [^11C]4-fluoro-meta-hydroxyphenethylguanidine], the “Km increase relative to MHPG” value in data set [1] (C6-hNET cells, comparator MHPG) is given as 5 fold. Also, in data set [1], the Km worked out at 2.57 ± 0.35 µM and the Vmax is listed as 7.46 ± 0.64 pmol/min/mg protein. The compound also gave a Ki in data set [2] (setting [7]) of 5.6 ± 0.5 µM.

On to `N=[11C](N)NCC(O)c1cccc(O)c1` (single isomer, unassigned; (-)) [GMO, (−)-N-[^11C]guanyl-meta-octopamine], for which, in data set [1] (C6-hNET cells, comparator MHPG), the “Km increase relative to MHPG” value was determined as 6 fold, the “Vmax decrease relative to MHPG” value is listed as 30% and the “Vmax/Km ratio slower than for MHPG” value is ~ 9 times slower. For the same compound, the Vmax in data set [1] was found to be 5.57 ± 0.30 pmol/min/mg protein.

As to `N=[11C](N)NCCc1cc(O)ccc1F` [6F-MHPG, [^11C]6-fluoro-meta-hydroxyphenethylguanidine], in data set [1] (C6-hNET cells, comparator MHPG), the “Km increase relative to MHPG” value was ~ 5 fold, the “Vmax decrease relative to MHPG” value is ~ 50% and the “Vmax/Km as percentage of the value for MHPG” value was ~ 12%. In addition, the Vmax in data set [1] came to 4.06 ± 0.66 pmol/min/mg protein.

For `NC(N)=NCc1cccc(Br)c1` [MBBG, [^76Br]-meta-bromobenzylguanidine], in data set [3] (ref Raffel et al. [16]), the Km was 0.11 ± 0.03 µM.

As to `N=[11C](N)NCCc1ccc(O)cc1` [PHPG, [^11C]para-hydroxyphenethylguanidine], in data set [1], the Vmax is listed as 3.31 ± 0.40 pmol/min/mg protein.

As for `N=C(N)NCCc1ccc(O)cc1` [PHPG, [^11C]para-hydroxyphenethylguanidine], the Km in data set [1] was 0.52 ± 0.06 µM. This compound registered a Ki in data set [2] (setting [7]) of 1.9 ± 0.2 µM.

As to `OC1(c2ccc(Cl)cc2)c2ccccc2C2=NCCN21` (stereo not drawn) [[^3H]mazindol, [4′-^3H]Mazindol], in data set [4], the Bmax came out at 457 ± 31 fmol/mg protein and the Kd stood at 0.0012 µM.

In the case of `N=[11C](N)NCCc1cccc(O)c1` [MHPG, [^11C]meta-hydroxyphenethylguanidine], the “Vmax relative to PHPG” value in data set [1] (C6-hNET cells, comparator PHPG) worked out at 2.4 times higher. Further, the Vmax in data set [1] amounted to 7.83 ± 1.73 pmol/min/mg protein.

Consider `CNC[C@H](O)c1ccc(O)c(O)c1` [EPI, [^11C]-(−)-epinephrine], for which the “log P” value in data set [5] is recorded as −1.30. Further, the “Km increase relative to NE” value in data set [1] (C6-hNET cells, comparator NE) was determined as 11 fold. Also, in data set [2], the Ki was determined as 68.4 ± 7.6 µM.

Consider `NC(N)=NCc1cccc([76Br])c1` [MBBG, [^76Br]-meta-bromobenzylguanidine], for which, in data set [6] (ref Raffel et al. [16]), the Vmax/Km ratio is 3.0 ± 1.2 ml/min/g wet. The Vmax in data set [3] (ref Raffel et al. [16]) is recorded as 0.33 ± 0.10 nmol/min/g wet.

In the case of `N=C(N)NCc1cccc([131I])c1` [MIBG, [^131I]metaiodobenzylguanidine], the Vmax/Km ratio in data set [6] (ref DeGrado et al. [15]) is listed as 4.4 ml/min/g wet. For the same compound, the Vmax in data set [3] (ref DeGrado et al. [15]) was 0.23 nmol/min/g wet.

As for `N=C(N)NCc1cccc(I)c1` [MIBG, [^131I]metaiodobenzylguanidine], the Km in data set [3] (ref DeGrado et al. [15]) was 0.052 µM.

Regarding [^11C]-(−)-meta- hydroxyephedrine, in data set [5], the “log P” value was 0.3. In data set [1], the Km amounted to 0.48 ± 0.08 µM and the Vmax is reported as 5.43 ± 0.71 pmol/min/mg protein. The affinity in data set [2] (setting [7]) corresponds to a Ki of 43.2 ± 1.8 µM.

For `N=C(N)NCCc1cccc(O)c1` [MHPG, [^11C]meta-hydroxyphenethylguanidine], the Km in data set [1] was 0.73 ± 0.2 µM. In data set [2] (setting [7]), this compound registered a Ki of 4.9 ± 0.5 µM.

On to `N=C(N)NCCc1cc(O)ccc1F` [6F-MHPG, [^11C]6-fluoro-meta-hydroxyphenethylguanidine], for which the Km in data set [1] stood at 2.86 ± 0.43 µM. The same compound came in with a Ki in data set [2] (setting [7]) of 17.7 ± 0.5 µM.

For the compound [^3H]dopamine [DA], in data set [6] (ref Hellmann et al. [11]), the Vmax/Km ratio was 2.10 ml/min/g wet. Also, in data set [1], the Km is 0.24 ± 0.04 µM and the Vmax came out at 2.91 ± 0.47 pmol/min/mg protein. In data set [3] (ref Hellmann et al. [11]), the Km was 0.69 µM and the Vmax was 1.45 nmol/min/g wet.
